Here are results for 24 molecules from ChEMBL document CHEMBL1134458, “Synthesis and structure-activity relationships of cetiedil analogues as blockers of the Ca(2+)-activated K+ permeability of erythrocytes” (J Med Chem, 2001).

Each structure is given as a SMILES string. pIC50: −log10 of the molar value.

Data set [1] in a line: (§1) Partition coefficient (logP). Format: physicochemical. The conditions noted are these: octanol/water. The procedure, abridged:
(§2)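 Calculated, not measured, for the free base by summing Mannhold/Rekker revised hydrophobic fragmental constants.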

The species named for data set [2] is Oryctolagus cuniculus. Description: Inhibition of K+ loss from rabbit blood cells treated with [Ca2+] ionophore A-23187. Format: functional. The method, boiled down: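 Rabbit red cells were stored at 4 °C for up to 4 days, then suspended at ~1% hematocrit in low-K⁺ saline (0.1 mM KCl, 1 mM CaCl₂, inosine, Tris, pH 7.4) at 37 °C. They were preincubated 40–60 min with compound from DMSO stock (120 min for one; 3 min for highly lipophilic ones). A23187 2 μM was added, and K⁺ loss was read by K⁺ electrode over 3 min. Total K⁺ came from digitonin lysis, and loss was expressed as % of control.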

The nature of data set [3]: as §1. Format: physicochemical. As to conditions: octanol/water. The procedure, abridged: as §2
This is another data set of the same source.

The species entered for data set [4] is Oryctolagus cuniculus. Put plainly: Concentration required to cause 50% inhibition of K+ loss from rabbit blood cells treated with [Ca2+] ionophore A-23187. Format: functional. The method, boiled down:
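Rabbit red cells were stored at 4 °C for up to 4 days, then suspended at ~1% hematocrit in low-K⁺ saline (0.1 mM KCl, 1 mM CaCl₂, inosine, Tris, pH 7.4) at 37 °C. They were preincubated 40–60 min with compound from DMSO stock (120 min for one; 3 min for highly lipophilic ones). A23187 2 μM was added, and K⁺ loss was read by K⁺ electrode over 3 min. Total K⁺ came from digitonin lysis, and loss was expressed as % of control. Assays were run ≥3 times, and IC50 was fitted by Hill equation (common nH, 100% maximum).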

Take `O=C(OCCN1CCCCCC1)C1(Cc2ccc([N+](=O)[O-])cc2)c2ccccc2-c2ccccc21`: the figures for the logP in data set [1] and in data set [1] (read-out: logP) were 6.92 and 7.44, respectively. Moreover, in the data set filed under Oryctolagus cuniculus [2], the pIC50 (usually −log10 of the IC50, conventionally taken in molar units) was 5.34.
For `O=C(OCCN1CCCCCC1)C1(Cc2ccccc2)c2ccccc2-c2ccccc21` the same measures were 7.18, 7.68 and 5.40.
`O=C(OCCN1CCCCCC1)C1(Cc2ccc(Cl)cc2)c2ccccc2-c2ccccc21`: the logP (as a rule, the decadic logarithm of the partition coefficient of the neutral form, usually between octanol and water) in data set [1] is 7.89; in data set [1] (read-out: logP) it was 8.41. This molecule showed a pIC50 in the data set filed under Oryctolagus cuniculus [2] of 5.54.
In the case of `O=C(OCCN1CCCCCC1)C1(Cc2ccc(F)cc2)c2ccccc2-c2ccccc21`, the results for the logP in data set [1] and in data set [1] (read-out: logP) were 7.32 and 7.92, respectively.
With `O=C(Cc1ccsc1)OCCN1CCCCCC1`, the results for the logP in data set [1] and in data set [1] (read-out: logP) were 3.55 and 3.45, respectively. The pIC50 in the data set listed under Oryctolagus cuniculus [2] was 3.85.
The corresponding values for `O=C(OCCN1CCCCCC1)C(C1CCCCC1)C1CCCCC1` are 6.86, 8.33 and 4.85.
For `O=C(OCCCN1CCCCCC1)C(c1ccccc1)(c1ccccc1)c1ccccc1`, the logP in data set [1] (read-out: logP) turned out to be 7.65; in data set [3], 6.4. Further, in the data set listed under Oryctolagus cuniculus [4], the pIC50 was 5.04.
For `O=C(OCCN1CCCCCC1)C(c1ccccc1)(c1ccccc1)c1ccccc1` the same measures were 7.14, 6.69 and 5.09.
For `O=C(OCCN1CCCCCC1)c1c2ccccc2cc2ccccc12` the same measures were 6.45, 6.36 and 4.55.
As for `O=C(OCCN1CCCCCC1)c1cccc2ccccc12`, the values for the logP in data set [1] and in data set [1] (read-out: logP) were 5.18 and 5.16, respectively. This molecule also gave a pIC50 in the data set listed under Oryctolagus cuniculus [2] of 3.65.
As to `O=C(OCCN1CCCCCC1)C12C[C@H]3C[C@@H](C1)C[C@@H](C2)C3`, the results for the logP in data set [1] and in data set [1] (read-out: logP) were 4.38 and 5.6, respectively. In addition, the pIC50 in the data set filed under Oryctolagus cuniculus [2] was 3.75.
For the molecule `O=C(OCCN1CCCCCC1)c1ccc2ccccc2c1`, the logP in data set [1] is 5.18; in data set [1] (read-out: logP), 5.16. In the data set listed under Oryctolagus cuniculus [2], this molecule gave a pIC50 of 3.55.
Turning to `O=C(OCCN1CCCCCC1)C(c1ccccc1)C1CCCCC1` (stereo unspecified), the figures for the logP in data set [1] and in data set [1] (read-out: logP) were 5.93 and 6.88, respectively. For the same molecule, the pIC50 in the data set listed under Oryctolagus cuniculus [2] is 4.74.
For `O=C(CC1CCCCC1)OCCN1CCCCCC1` the same measures were 4.93, 5.18 and 3.54.
With `O=C(OCCN1CCCCCC1)C(c1ccccc1)c1ccccc1`, the logP in data set [1] came out at 5.25; in data set [1] (read-out: logP), 5.44. In the data set filed under Oryctolagus cuniculus [2], the pIC50 is 3.79.
Take `c1ccc(C(CCOCCN2CCCCCC2)(c2ccccc2)c2ccccc2)cc1`: the values for the logP in data set [1] (read-out: logP) and in data set [3] were 7.83 and 7.35, respectively. In addition, in the data set listed under Oryctolagus cuniculus [4], the pIC50 is 5.26.
With `O=C(CC(c1ccccc1)(c1ccccc1)c1ccccc1)OCCN1CCCCCC1`, the logP in data set [1] (read-out: logP) was 7.65; in data set [3], 7.11. In the data set listed under Oryctolagus cuniculus [4], this molecule had a pIC50 of 5.03.
For `O=C(CC(c1ccccc1)c1ccccc1)OCCN1CCCCCC1`, the logP came to 5.67 in data set [1] and 5.96 in data set [1] (read-out: logP). Besides, in the data set listed under Oryctolagus cuniculus [2], the pIC50 is 4.37.
For `O=C(OCCN1CCCCCC1)C(c1ccccc1)c1ccsc1` (stereo unspecified) the same measures were 4.9, 5.15 and 4.33.
For `O=C(OCCN1CCCCCC1)C(c1ccsc1)C1CCCCC1` (stereo unspecified) the same measures were 5.98, 6.59 and 4.60.
The corresponding values for `COc1ccc(CC2(C(=O)OCCN3CCCCCC3)c3ccccc3-c3ccccc32)cc1` are 7.09, 7.75 and 5.55.
As for `C(#CCC1(Cc2ccccc2)c2ccccc2-c2ccccc21)CN1CCCCCC1`, the logP in data set [1] came out at 9.1; in data set [3] it was 7.9. The molecule further had a pIC50 in the data set filed under Oryctolagus cuniculus [4] of 5.82.
On to `O=C(NCCN1CCCCCC1)C(c1ccsc1)C1CCCCC1` (stereo unspecified), for which the logP worked out at 5.11 in data set [1] and 5.15 in data set [1] (read-out: logP). This molecule also had a pIC50 in the data set listed under Oryctolagus cuniculus [2] of 4.12.
The corresponding values for `O=C(OCCN1CCCCCC1)C1c2ccccc2-c2ccccc21` are 5.24, 5.47 and 4.38.
